In ChEMBL document CHEMBL1130124, “Synthesis and opioid activity of [D-Pro10]dynorphin A-(1-11) analogues with N-terminal alkyl substitution” (J Med Chem, 1997):
pIC50, pKi: −log10 of the molar value.

Assays:
Cavia porcellus [1] = species on record: Cavia porcellus; assay: Opioid antagonist activity in guinea pig ileum assay; type: functional; settings: read-out: pA2 (converted)
Method in brief: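 Guinea pig ileum antagonism: tissue incubated 10 min with peptide (10 μM where stated), then given […]. Shift measured relative to the agonist IC50 obtained without test peptide.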

[2] = IC50 ratio measured as the IC50(presence of 50 uM of Gpp(NH)p)/IC50 (absence of 50 uM of Gpp(NH)p).
Method in brief: (§1)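 Guinea pig cerebellar membranes prepared in 50 mM Tris pH 7.4. [3H]diprenorphine at 0.3 nM final, 60 min at 25 °C, with 10 μM bestatin, 1 mM Leu-Leu and 100 nM DAMGO. Run without or with 120 mM NaCl plus 50 μM Gpp(NH)p. Nonspecific binding with 1 μM Dyn A-(1–13)NH2. Filtration over polyethyleneimine-soaked filters; shift expressed as IC50(+)/IC50(–).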

[3] = target: T1, Kappa-type opioid receptor (Cavia porcellus, UniProt P41144); assay: Affinity against Opioid receptor kappa 3 was determined by measuring the inhibition of [3H]NalBzoH binding to […]
T1 sequence (P41144 whole entry): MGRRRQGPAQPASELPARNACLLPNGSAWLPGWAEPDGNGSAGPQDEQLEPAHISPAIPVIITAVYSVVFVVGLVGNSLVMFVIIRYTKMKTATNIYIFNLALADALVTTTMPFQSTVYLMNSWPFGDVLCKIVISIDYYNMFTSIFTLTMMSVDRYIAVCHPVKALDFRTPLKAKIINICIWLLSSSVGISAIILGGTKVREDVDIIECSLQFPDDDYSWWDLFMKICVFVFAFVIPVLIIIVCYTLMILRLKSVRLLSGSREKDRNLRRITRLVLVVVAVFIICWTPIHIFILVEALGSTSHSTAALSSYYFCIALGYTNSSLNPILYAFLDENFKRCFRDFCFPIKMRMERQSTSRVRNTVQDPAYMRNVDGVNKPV

[4] = target: T1, Kappa-type opioid receptor; assay: Affinity against Opioid receptor kappa 1 was determined by measuring the inhibition of [3H]U-69593 binding to guinea pig […]
[5] = target: Kappa-type opioid receptor (Homo sapiens) (UniProt P41145); assay: Ki ratio is measured as the Ki values of kappa-1/kappa.2/kappa.3 receptors; 1/233/5.3
Kappa-type opioid receptor (Homo sapiens), sequence (P41145 whole entry): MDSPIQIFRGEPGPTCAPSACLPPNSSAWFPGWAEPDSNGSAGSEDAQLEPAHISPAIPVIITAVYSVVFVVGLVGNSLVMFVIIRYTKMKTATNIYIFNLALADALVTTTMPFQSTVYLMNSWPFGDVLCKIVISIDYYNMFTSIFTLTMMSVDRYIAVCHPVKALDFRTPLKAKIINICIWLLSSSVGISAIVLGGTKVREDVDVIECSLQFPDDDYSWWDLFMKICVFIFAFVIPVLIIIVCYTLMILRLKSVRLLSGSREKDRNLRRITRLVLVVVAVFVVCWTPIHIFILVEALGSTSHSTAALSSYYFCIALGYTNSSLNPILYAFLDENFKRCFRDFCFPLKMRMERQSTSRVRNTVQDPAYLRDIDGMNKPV
Method in brief: (§2)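 Hartley guinea pig whole-brain homogenate in 50 mM Tris-HCl pH 7.7 (6.67 mg wet tissue/mL; 5 mM EDTA for NalBzoH). Radioligands ~1 nM: [3H]U69,593 (κ1); [3H]bremazocine plus 100 nM DAMGO, DSLET and U69,593 (κ2); [3H]NalBzoH plus 100 nM U69,593 (κ3). Test peptide 10⁻⁵–10⁻¹¹ M, 1 h at 25 °C, with bacitracin/bestatin/thiorphan. Nonspecific binding: 1 μM U69,593, 10 μM bremazocine or NalBzoH. Filtration; Ki via Cheng–Prusoff.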

Cavia porcellus [6] = species on record: Cavia porcellus; assay: The opioid activity by guinea pig ileum assay; type: functional
Method in brief: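 Guinea pig ileum twitch assay with cumulative peptide additions to the bath. IC50 values are means from three to six replicates using tissues from different animals.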

[7] = target: T1, Kappa-type opioid receptor; assay: Affinity against Opioid receptor kappa 2 was determined by measuring the inhibition of [3H]bremazocine binding to guinea pig cerebellar membranes; parameters: species or system Cerebellum, Membrane
[8] = target: T1, Kappa-type opioid receptor; assay: Binding affinity towards Opioid receptor kappa 1 using [3H]diprenorphine as radioligand in guinea pig cerebellar membrane in presence of 120 mM NaCl + 50 uM Gpp(NH)p; type: cell membranes, Cerebellum; method in brief: as §1
[9] = target: Delta-type opioid receptor (Rattus norvegicus, UniProt P33533); assay: Affinity against Opioid receptor delta 1 was determined by measuring the inhibition of [3H]DPDPE binding to rat forebrain membranes; type: cell membranes, Membrane
Delta-type opioid receptor, sequence (P33533 whole entry): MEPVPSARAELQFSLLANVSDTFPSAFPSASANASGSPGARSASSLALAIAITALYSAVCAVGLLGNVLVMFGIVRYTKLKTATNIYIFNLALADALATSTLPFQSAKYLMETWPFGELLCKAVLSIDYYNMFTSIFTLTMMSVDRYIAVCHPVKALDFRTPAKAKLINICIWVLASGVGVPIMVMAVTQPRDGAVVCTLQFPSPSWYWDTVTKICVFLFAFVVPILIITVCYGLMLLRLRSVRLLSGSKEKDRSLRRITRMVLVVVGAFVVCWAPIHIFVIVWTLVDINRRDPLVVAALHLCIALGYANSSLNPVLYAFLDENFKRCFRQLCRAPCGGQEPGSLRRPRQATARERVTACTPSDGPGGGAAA
Method in brief: (§3)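 Rat forebrain membranes in 50 mM Tris pH 7.7, incubated 5 h at 4 °C. Final 10 μM bestatin, 30 μM captopril and 50 μM L-leucyl-L-leucine. Nonspecific binding defined with 10 μM levorphanol ([3H]DAMGO) or 10 μM unlabeled DPDPE ([3H]DPDPE). Competition curves fitted by nonlinear regression. Ratios use the lowest Ki as denominator.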

[10] = target: T2, Opioid receptors; mu/kappa/delta (Homo sapiens) (UniProt P41145+P41143+P35372); assay: Ki ratio is measured as the Ki values of kappa/mu/delta receptors; 1/8.8/41; type: protein assay
T2 sequence (P35372 whole entry, looked up): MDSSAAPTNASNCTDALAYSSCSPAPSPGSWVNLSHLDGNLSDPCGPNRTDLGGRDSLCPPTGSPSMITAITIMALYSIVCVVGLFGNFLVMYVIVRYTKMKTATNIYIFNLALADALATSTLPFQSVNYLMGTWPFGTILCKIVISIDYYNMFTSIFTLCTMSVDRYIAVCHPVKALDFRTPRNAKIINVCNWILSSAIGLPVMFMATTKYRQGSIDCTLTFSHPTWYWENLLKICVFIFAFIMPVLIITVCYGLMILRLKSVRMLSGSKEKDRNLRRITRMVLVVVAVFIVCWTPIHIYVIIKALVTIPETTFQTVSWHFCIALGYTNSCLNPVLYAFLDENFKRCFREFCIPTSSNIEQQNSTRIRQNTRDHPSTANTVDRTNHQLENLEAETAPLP
T2 sequence (P41143 whole entry, looked up): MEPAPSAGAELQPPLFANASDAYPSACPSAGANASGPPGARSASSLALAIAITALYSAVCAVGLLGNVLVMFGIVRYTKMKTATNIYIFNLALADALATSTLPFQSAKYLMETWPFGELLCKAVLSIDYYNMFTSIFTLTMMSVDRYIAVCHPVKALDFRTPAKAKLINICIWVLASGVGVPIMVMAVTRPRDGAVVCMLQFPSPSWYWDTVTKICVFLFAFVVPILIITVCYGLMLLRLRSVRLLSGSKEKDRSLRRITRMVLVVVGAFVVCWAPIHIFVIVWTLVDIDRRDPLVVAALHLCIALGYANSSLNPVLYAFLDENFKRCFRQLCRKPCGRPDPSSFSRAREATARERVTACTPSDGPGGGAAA
T2 sequence (P41145 whole entry, looked up): as the sequence (P41145 whole entry) above
Method in brief: as §3, with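 “regression. IC50 converted to Ki by Cheng–Prusoff with KD 0.314 nM (DAMGO) and 7.63 nM (DPDPE).” for “regression.”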

[11] = target: T1, Kappa-type opioid receptor; assay: Binding affinity towards Opioid receptor kappa 1 using [3H]diprenorphine as radioligand in guinea pig cerebellar membrane in absence of 120 mM NaCl + 50 uM Gpp(NH)p; type: cell membranes, Cerebellum; method in brief: as §1
[12] = target: T1, Kappa-type opioid receptor; assay: Affinity against Opioid receptor kappa 1 was determined by measuring the inhibition of [3H]bremazocine binding to guinea pig cerebellar membranes
Method in brief: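 Guinea pig cerebellar membranes with [3H]bremazocine in 20 mM HEPES pH 7.4, 3 h at 4 °C. 100 nM DAMGO and 100 nM bestatin present; nonspecific binding with 10 μM Dyn A-(1–13)NH2. Competition curves fitted by nonlinear regression. Selectivity ratios use the lowest Ki as denominator.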

Mu-type opioid receptor = Mu-type opioid receptor (Rattus norvegicus, UniProt P33535); assay: Affinity against Opioid receptor mu 1 was determined by measuring the inhibition of [3H]DAMGO binding to rat forebrain membranes; type: cell membranes, Membrane; method in brief: as §3
Mu-type opioid receptor, sequence (P33535 whole entry): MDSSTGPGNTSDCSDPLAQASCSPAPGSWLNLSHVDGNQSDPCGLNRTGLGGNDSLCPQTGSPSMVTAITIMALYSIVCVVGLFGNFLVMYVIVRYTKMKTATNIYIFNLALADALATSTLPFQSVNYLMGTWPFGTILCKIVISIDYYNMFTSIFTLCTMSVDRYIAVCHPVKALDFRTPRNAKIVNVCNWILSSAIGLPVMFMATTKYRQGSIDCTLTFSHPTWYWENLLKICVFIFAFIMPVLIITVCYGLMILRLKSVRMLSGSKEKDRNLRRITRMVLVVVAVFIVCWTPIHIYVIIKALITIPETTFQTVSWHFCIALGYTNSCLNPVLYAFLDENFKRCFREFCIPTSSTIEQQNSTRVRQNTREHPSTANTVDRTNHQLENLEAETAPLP

[13] = target: Kappa-type opioid receptor (Homo sapiens) (UniProt P41145); assay: Ki ratio is measured as the Ki values of kappa-1/kappa.2/kappa.3 receptors; 1/150/17; method in brief: as §2
[14] = target: T2, Opioid receptors; mu/kappa/delta (Homo sapiens); assay: Ki ratio is measured as the Ki values of kappa/mu/delta receptors; 1/21/880; type: protein assay
Method in brief: as §3, with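 “regression. IC50 converted to Ki by Cheng–Prusoff with KD 0.314 nM (DAMGO) and 7.63 nM (DPDPE).” for “regression.”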

[15] = target: T2, Opioid receptors; mu/kappa/delta (Homo sapiens); assay: Ki ratio is measured as the Ki values of kappa/mu/delta receptors; 1/480/27900; type: protein assay
Method in brief: as §3, with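 “regression. IC50 converted to Ki by Cheng–Prusoff with KD 0.314 nM (DAMGO) and 7.63 nM (DPDPE).” for “regression.”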

| Compound | Kb (Cavia porcellus [1]) [nM] | Ratio [2] | pIC50 (Cavia porcellus [6]) | pIC50 [8] | pKi [9] | pIC50 [11] | further results |
| --- | --- | --- | --- | --- | --- | --- | --- |
| CC[C@H](C)[C@H](NC(=O)[C@H](CCCN=C(N)N)NC(=O)[C@H](CCCN=C(N)N)NC(=O)[C@H](CC(C)C)NC(=O)[C@H](Cc1ccccc1)NC(=O)CNC(=O)CNC(=O)[C@@H](N)Cc1ccc(O)cc1)C(=O)N[C@@H](CCCN=C(N)N)C(=O)N1CCC[C@@H]1C(=O)N[C@@H](CCCCN)C(=O)O | 63.1 | – | – | – | – | – | – |
| C=CCN(CC=C)[C@@H](Cc1ccc(O)cc1)C(=O)NCC(=O)NCC(=O)N[C@@H](Cc1ccccc1)C(=O)N[C@@H](CC(C)C)C(=O)N[C@@H](CCCN=C(N)N)C(=O)N[C@@H](CCCN=C(N)N)C(=O)N[C@H](C(=O)N[C@@H](CCCN=C(N)N)C(=O)N1CCCC1C(=O)N[C@@H](CCCCN)C(=O)O)[C@@H](C)CC (stereo in doubt) | – | 3.03 | < 5.52 | 7.19 | 6.83 | 7.67 | pKi [3]: 6.95; pKi [4]: 7.67; Ki ratio [5]: kappa/delta/mu; pIC50 [7]: 5.30; Ki ratio [10]: kappa/mu/delta |
| CC[C@H](C)[C@H](NC(=O)[C@H](CCCN=C(N)N)NC(=O)[C@H](CCCN=C(N)N)NC(=O)[C@H](CC(C)C)NC(=O)[C@H](Cc1ccccc1)NC(=O)CNC(=O)CNC(=O)[C@H](Cc1ccc(O)cc1)N(Cc1ccccc1)Cc1ccccc1)C(=O)N[C@@H](CCCN=C(N)N)C(=O)N1CCCC1C(=O)N[C@@H](CCCCN)C(=O)O (stereo in doubt) [listing 1 of 3 here] | – | – | – | 6.41 | 5.56 | 7.36 | pKi [12]: 8.44; pKi (Mu-type opioid receptor): 6.89 |
| CC[C@H](C)[C@H](NC(=O)[C@H](CCCN=C(N)N)NC(=O)[C@H](CCCN=C(N)N)NC(=O)[C@H](CC(C)C)NC(=O)[C@H](Cc1ccccc1)NC(=O)CNC(=O)CNC(=O)[C@H](Cc1ccc(O)cc1)N(Cc1ccccc1)Cc1ccccc1)C(=O)N[C@@H](CCCN=C(N)N)C(=O)N1CCCC1C(=O)N[C@@H](CCCCN)C(=O)O (stereo in doubt) [listing 2 of 3 here] | – | – | 6.64 | – | – | – | – |
| C=CCN[C@@H](Cc1ccc(O)cc1)C(=O)NCC(=O)NCC(=O)N[C@@H](Cc1ccccc1)C(=O)N[C@@H](CC(C)C)C(=O)N[C@@H](CCCN=C(N)N)C(=O)N[C@@H](CCCN=C(N)N)C(=O)N[C@H](C(=O)N[C@@H](CCCN=C(N)N)C(=O)N1CCCC1C(=O)N[C@@H](CCCCN)C(=O)O)[C@@H](C)CC (stereo in doubt) | 25.1 | – | – | – | – | – | – |
| CC[C@H](C)[C@H](NC(=O)[C@H](CCCN=C(N)N)NC(=O)[C@H](CCCN=C(N)N)NC(=O)[C@H](CC(C)C)NC(=O)[C@H](Cc1ccccc1)NC(=O)CNC(=O)CNC(=O)[C@H](Cc1ccc(O)cc1)N(CC1CC1)CC1CC1)C(=O)N[C@@H](CCCN=C(N)N)C(=O)N1CCCC1C(=O)N[C@@H](CCCCN)C(=O)O (stereo in doubt) | 50.1 | 8.79 | < 4.00 | 7.54 | 6.78 | 8.48 | pKi [3]: 7.35; pKi [4]: 8.58; pIC50 [7]: 6.41; Ki ratio [13]: kappa/mu/delta; pKi [12]: 9.72; pKi (Mu-type opioid receptor): 8.41; Ki ratio [14]: kappa/mu/delta |
| CC[C@H](C)[C@H](NC(=O)[C@H](CCCN=C(N)N)NC(=O)[C@H](CCCN=C(N)N)NC(=O)[C@H](CC(C)C)NC(=O)[C@H](Cc1ccccc1)NC(=O)CNC(=O)CNC(=O)[C@H](Cc1ccc(O)cc1)NCC1CC1)C(=O)N[C@@H](CCCN=C(N)N)C(=O)N1CCCC1C(=O)N[C@@H](CCCCN)C(=O)O (stereo in doubt) | 50.1 | 66.9 | 8.67 | 7.57 | 6.25 | 9.39 | Ki ratio [15]: kappa/delta/mu |
| CC[C@H](C)[C@H](NC(=O)[C@H](CCCN=C(N)N)NC(=O)[C@H](CCCN=C(N)N)NC(=O)[C@H](CC(C)C)NC(=O)[C@H](Cc1ccccc1)NC(=O)CNC(=O)CNC(=O)[C@H](Cc1ccc(O)cc1)N(Cc1ccccc1)Cc1ccccc1)C(=O)N[C@@H](CCCN=C(N)N)C(=O)N1CCCC1C(=O)N[C@@H](CCCCN)C(=O)O (stereo in doubt) [listing 3 of 3 here] | – | 9.05 | – | – | – | – | – |
